Measured values from different studies.
Each line is one published result; the experiments were not run side by side.
Target: Serine/threonine-protein kinase WNK3 (WNK3, Homo sapiens, UniProt Q9BYP7)

For `CCCS(=O)(=O)Nc1ccc(F)c(C(=O)c2c[nH]c3ncc(-c4ccc(Cl)cc4)cc23)c1F`, the inhibition was less than 10% (enzyme activity, inhibitor; 1 µM).
`O=C1Nc2ccc(Cl)cc2C1=Cc1cc(Cl)c(O)c(Cl)c1` gave a remaining signal of 90.7% (cell-free assay; 0.5 µM).
With `CCCOc1ccc(OC)c(F)c1C(=O)c1ccc(C(=O)N[C@@H]2CNC[C@H]2NC(=O)c2ccc3[nH]ncc3c2)cc1` the remaining activity was 95% (enzyme activity, inhibitor; 10 µM).
With `FC(F)(F)c1ccc2c(c1)nc(-c1cccnc1)n2C1CC1` the remaining binding was 100% (cell-free assay, competition with immobilised ligand; 1 µM).
`O=C(Nc1cnn(-c2csc(C(=O)NC3COC3)c2)c1)Nc1c(F)cccc1Cl` has a remaining activity of 91.8% (enzyme activity, inhibitor; 5 µM).
With `Cc1ccc(Nc2nccc(N(C)c3ccc4c(C)n(C)nc4c3)n2)cc1S(N)(=O)=O` the inhibition was -4% (enzyme activity, inhibitor; 0.3 µM).
With `CCN(CC)c1ccc(C2=NNC(=O)CC2C)cc1[N+](=O)[O-]` (centres unmarked) the remaining activity was 105% (enzyme activity, inhibitor; 10 µM).
`C[C@H](c1ccnc(Nc2nc3ccc(-c4cc(N(C)C)ncn4)cc3[nH]2)c1)N1CCN(C(=O)CC(F)(F)F)CC1` gave a remaining binding of 100% (cell-free assay, competition with immobilised ligand; 0.1 µM).
`Cc1cnc(NC2CCOCC2)nc1-n1cnc(C(=O)NC(CN)c2cc(F)cc(Cl)c2)c1` (centres unmarked) has a remaining activity of 103% (enzyme activity, inhibitor, radiometric; 1 µM).
`CNC(=O)c1cc(Oc2ccc(NC(=O)Nc3ccc(Cl)c(C(F)(F)F)c3)cc2)ccn1` gave an inhibition of -6% (enzyme activity, inhibitor; 0.3 µM).
`CC(C)(O)[C@H]1CC[C@H](Nc2ccc3ncc(-c4cccc(C(F)(F)F)c4)n3n2)CC1` gave a remaining activity of 90.7% (enzyme activity, inhibitor; 1 µM).
`Cc1cc(NC(=O)c2cccc(S(F)(F)(F)(F)F)c2)cc(-n2ccn3nc(-c4cccnc4)cc23)c1` gave a remaining binding of 100% (cell-free assay, competition with immobilised ligand; 1 µM).
For `CCN(CC)CCNC(=O)c1c(C)[nH]c(/C=C2\C(=O)Nc3ccc(F)cc32)c1C`, the inhibition was -4% (enzyme activity, inhibitor; 0.3 µM).
`CN(C)C(=O)Cn1cc(-c2nc([C@@](C)(c3ccc(-c4cnc(N)nc4)cc3)C3CC3)no2)cn1` gave a remaining binding of 76% (cell-free assay, competition with immobilised ligand; 1 µM).
For `CN1CC(Oc2cnc(C#N)cc2-c2ccn3nc(NC(=O)C4CC4)cc3c2)C1`, the inhibition was -5% (enzyme activity, inhibitor; 1 µM).
`CCC(=N\O)/C(C)=C/c1ccc(F)cc1` has a remaining binding of 75% (cell-free assay, competition with immobilised ligand; 1 µM).
With `CC(C)(C)c1nc2c(s1)c1nc(N)ncc1c1ccc(NS(=O)(=O)c3c(F)cccc3F)c(F)c12` the remaining activity was 91% (enzyme activity, inhibitor, radiometric; 1 µM).
